# Screens (PubChem)
# Hits are enriched below; roughly 2.5% of the tested compounds scored in any of these assays.
# SIAE primary = human SIAE inhibitors, primary screen, biochemical, fluorescence polarization, FP-Rh probe, 1536-well HTS | Sialate O-acetylesterase (Homo sapiens), Q9HAT2 | SIAE FP-Rh probe binding | inhibition, % at 9.66 µM | actives 0.69% (n = 370,000);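 active means inhibition above a cutoff: mean of compounds within the control limits plus 3 SD of those, cut at about 17% in these data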;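 further: 0% = plate median of compound wells and 100% = probe without SIAE protein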
# HTRA1 inhibitor = HTRA1 serine protease inhibitors, primary screen, biochemical, fluorescence polarization, HTS. inhibition, % at 5.96 µM. actives 0.5% (n = 340,000). recombinant HTRA1, FP-rhodamine activity-based probe; in the data active means inhibition above about 36%;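 further: 0% = enzyme with DMSO and 100% = wells lacking enzyme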
# Target sequence (Q92743 whole entry, looked up): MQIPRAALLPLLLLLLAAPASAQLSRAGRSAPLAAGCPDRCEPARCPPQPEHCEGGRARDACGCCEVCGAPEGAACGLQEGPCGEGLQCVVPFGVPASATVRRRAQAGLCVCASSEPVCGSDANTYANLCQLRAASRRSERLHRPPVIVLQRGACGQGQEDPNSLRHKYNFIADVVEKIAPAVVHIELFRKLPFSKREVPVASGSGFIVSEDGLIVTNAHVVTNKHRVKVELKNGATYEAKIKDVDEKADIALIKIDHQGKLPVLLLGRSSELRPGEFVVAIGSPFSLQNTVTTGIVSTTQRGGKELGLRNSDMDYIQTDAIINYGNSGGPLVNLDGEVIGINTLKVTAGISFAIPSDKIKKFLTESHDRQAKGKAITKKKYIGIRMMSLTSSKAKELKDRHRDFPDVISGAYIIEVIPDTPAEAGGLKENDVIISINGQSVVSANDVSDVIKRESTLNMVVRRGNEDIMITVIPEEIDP
# TCR CD3 inh = inhibitors of human TCR-CD3 interaction, primary screen, biochemical, fluorescence, TAMRA-labeled TCR probe | T-cell receptor (TCR) | inhibition, % at 9.4 µM | actives 0.37% (n = 360,000); in the data active means inhibition above about 19%;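 further: recombinant mutant TCR 2C K166C tagged with TAMRA read by polarization; 0% = receptor in buffer alone and 100% = receptor with positive control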
# rCAG binder-1 = binders of r(CAG) RNA repeats, primary screen, biochemical, fluorescence; AID 651821, 2012; r(CAG) RNA repeat, TO-PRO-1 dye displacement fluorescence; actives 1.3% (n = 370,000); inhibition, % at 3 µM;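 active means inhibition above the plate cutoff, the mean of all test compounds on that plate plus 3 SD, cut at about 35% in these data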;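 further: 0% = DMSO alone and 100% = 100 µM mitoxantrone as full dye displacement; higher means more dye released from RNA so lower well fluorescence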
# ABHD4 inh = ABHD4 inhibitors, primary screen, biochemical, fluorescence polarization, mouse; (Lyso)-N-acylphosphatidylethanolamine lipase (Mus musculus), Q8VD66; purified mABHD4, FP-Rh probe fluorescence polarization; inhibition, % at 8.92 µM; actives 0.54% (n = 370,000);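 active means inhibition exceeding the mean over every tested compound plus 3 SD, cut at about 30% in these data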;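 further: 0% = plate median of compound wells and 100% = S159A mutant with DMSO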
#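 Test system: mABHD4 protein; Read-out basis: % inhibition; Incubation: 45 min + 60 min at 25 °C; Repeats: single replicate; Technique: fluorescence polarization with parallel and perpendicular emission, 525/598 nm; Compound: 8.92 µM, single dose; Benchmarks: full inhibition S159A mutant plus DMSO, zero as sample-well median.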
# rCAG binder conf = small molecules binding CAG repeat RNA – biochemical, fluorescence, confirmation. shares compounds with rCAG binder-1. r(CAG) RNA repeat, TO-PRO-1 dye displacement fluorescence. inhibition, % at 3 µM. actives 70% (n = 4,300);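 active means inhibition above a per-plate cutoff, the mean inhibition of sample wells plus 3 SD, cut at about 35% in these data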;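 further: loss of TO-PRO-1 fluorescence as compound displaces dye from 1x1 AA loop RNA; 0% = DMSO only wells and 100% = 100 µM mitoxantrone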
# DNA CAG counter = displacement of TO-PRO-1 from CAG DNA duplex, counter-screen for rCAG RNA repeat binder project, biochemical, fluorescence, TO-PRO-1 dye, d(CAG) DNA oligo; shares compounds with rCAG binder-1; d(CAG) DNA oligo TO-PRO-1 dye displacement; inhibition, % at 3 µM; actives 94% (n = 4,300);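 active means inhibition above its plate's cutoff, the mean test-well inhibition plus 3 SD, cut at about 4.8% in these data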;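 further: 0% = DNA dye mix with DMSO and 100% = 100 µM mitoxantrone; hits displace the dye from DNA and so lower well fluorescence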
# dCAG dye DR = inhibitors of DNA CAG/GTC TO-PRO-1 complex, dose response, counter-screen for rCAG RNA repeat binder project, biochemical, fluorescence, TO-PRO-1 dye | shares compounds with rCAG binder-1 | DNA CAG/GTC duplex TO-PRO-1 dye displacement fluorescence | IC50, µM | actives 20% (n = 250); in the data active means IC50 below about 10 µM
# dCAG TOPRO ctr = TO-PRO-1 dye complex inhibitors on d(CAG) DNA, dose response, counter-screen, biochemical, fluorescence, late stage; shares compounds with rCAG binder-1; d(CAG) DNA duplex TO-PRO-1 dye displacement; actives 80% (n = 30); AID 720649, 2013; IC50, µM
# rCAG binder-2 = molecules binding r(CAG) RNA repeats, late stage dose response, late-stage follow-up, biochemical, fluorescence, dose response, powder samples; shares compounds with rCAG binder-1; r(CAG) RNA TO-PRO-1 dye displacement; IC50, µM; actives 100% (n = 30); AID 720651, 2013
# ABHD4 confirm = ABHD4 inhibitors, retest, confirmation, biochemical, fluorescence polarization, mouse; purified mABHD4, FP-Rh probe fluorescence polarization; shares compounds with ABHD4 inh; inhibition, % at 8.92 µM; actives 55% (n = 1,800);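 active means mean inhibition across replicates above the hit cutoff set in the primary screen, cut at about 30% in these data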;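 further: 0% = wild-type ABHD4 with DMSO and 100% = catalytically dead S159A mutant with DMSO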
# The depositor's hits bear a star; i = inactive; . = not tested or not shown. Unless noted, how the calls were made is not given here.
SMILES,SIAE primary,HTRA1 inhibitor,TCR CD3 inh,rCAG binder-1,ABHD4 inh,rCAG binder conf,DNA CAG counter,ABHD4 confirm,others
COc1ccccc1CNC(=O)C1CC(=O)N(C2CCCC2)C1 (centres undefined),5.2,0.9,5.2,-1.4,1.2,.,.,.,
CC(=O)Oc1cc2c3c(c1)/C(=C1/SC(=S)NC1=O)C(=O)N3C(C)(C)C=C2C,6.0,29.2,2.5,59.4*,61.2*,91.8*,73.4*,100.7*,
COc1ccc(C(C)=O)cc1CSCC(=O)O,5.8,1.6,2.3,2.6,-1.0,.,.,.,
COc1cccc(/C=C2/NC(=O)NC2=O)c1OCC(=O)Nc1ccccc1,-6.0,2.2,-0.5,-1.4,-1.1,.,.,.,
CC(C)c1nnc(NC(=O)CCC(=O)NCc2ccccc2Cl)s1,-1.5,6.7,10.4,-2.4,-1.5,.,.,.,
CCOC(=O)C1=C(C)Nc2ccccc2N/C1=N\S(=O)(=O)c1ccc(Cl)cc1,-4.9,1.1,-7.2,35.2*,-9.1,26.7,4.9*,.,
CC(=O)CN1C(=O)NC(c2ccccc2)(c2ccccc2)C1=O,4.1,1.5,2.4,-0.8,0.1,.,.,.,
CC(C)(C)c1ccc(-c2c(C(=O)O)c(C(=O)O)c3n2CSC3)cc1,2.7,-13.0,4.7,49.4*,12.9,40.6*,8.4*,.,
CCOC(=O)N1CCN(S(=O)(=O)c2ccc(C(=O)Nc3nnc(CC)o3)cc2)CC1,3.5,3.4,3.7,14.7,7.1,.,.,.,
Cc1cccc(/C=C/c2onc(C)c2S(=O)(=O)N2CCC(C(=O)N3CCCCCC3)CC2)c1,-4.3,-35.5,8.8,7.9,-5.5,.,.,.,
CCOc1cc(NC(=S)Nc2cccc(C)c2)c(OCC)cc1NC(=O)CC(C)C,8.7,1.2,-6.3,1.3,15.5,.,.,.,
O=C(O)c1cccc(-c2ccc(/C=N/Nc3ccc([N+](=O)[O-])cc3)o2)c1,-8.6,4.2,-2.1,58.6*,38.7*,48.6*,15.3*,52.7*,
CC(=C\c1ccccc1)/C=C1/SC(=S)N(C(C(=O)O)C(C)C)C1=O (centres undefined),-1.4,-28.9,2.0,68.5*,-11.5,62.8*,25.2*,.,
O=C(COC(=O)C12CC3CC(CC(O)(C3)C1)C2)Nc1ccccc1OC(F)F,-2.5,4.5,-0.1,10.1,6.2,.,.,.,
C/C(=N\Nc1cccc(C(=O)O)c1)c1ccc(Cl)s1,-5.5,-2.8,-2.2,41.7*,39.6*,21.1,3.5,44.8*,
COc1ccccc1NC(=S)NCCc1ccc(OC)c(OC)c1,2.7,0.3,-4.0,-0.3,2.7,.,.,.,
COCCNC(=O)C1Nc2ccc(C(F)(F)F)cc2C2C=CCC12 (centres undefined),8.3,29.5,-3.6,44.3*,32.5*,1.9,2.0,0.0,
O=C(CCN1C(=O)/C(=C\c2cccs2)SC1=S)Nc1ccc(C(=O)O)cc1,-5.1,-7.7,-6.1,54.8*,-22.3,39.7*,11.0*,.,
Cc1ccc2c(c1)c(N=Nc1cccc(C(=O)O)c1)c(O)n2C,-4.3,-1.0,0.8,37.8*,30.7*,56.2*,12.3*,45.0*,dCAG dye DR=i
NNC(=S)Nc1cccc(-c2n[nH]c(=S)o2)c1,-0.1,7.5,-1.5,51.0*,35.5*,18.4,6.8*,22.3,
CC1CCCCC1NC(=O)C1CCC(CNS(=O)(=O)c2cccc3cccnc23)CC1 (centres undefined),-3.8,0.3,7.4,-0.2,3.3,.,.,.,
CCOc1ccc(S(=O)(=O)Nc2cc(SCC(=O)O)c(O)c3ccccc23)cc1,6.0,31.6,0.1,36.4*,42.6*,59.6*,23.6*,45.2*,
O=S(=O)(Nc1nc(-c2ccco2)c(-c2ccco2)s1)c1ccc(F)cc1F,-1.3,4.7,11.0,61.6*,46.9*,52.9*,19.9*,12.2,
COc1cc(C2c3sc(=O)[nH]c3SC3C(=O)N(c4ccc(Br)cc4)C(=O)C32)ccc1O (centres undefined),-2.1,-0.2,5.0,37.8*,33.9*,23.4,8.2*,14.8,
N#C/C(=C\c1ccc(O)c([N+](=O)[O-])c1)c1nc2ccccc2s1,-50.1,16.5,14.1,88.2*,30.3*,82.5*,43.1*,70.7*,
SMILES,SIAE primary,HTRA1 inhibitor,TCR CD3 inh,rCAG binder-1,ABHD4 inh,rCAG binder conf,DNA CAG counter,ABHD4 confirm,others
CCOC(=O)c1ccccc1NC(=O)c1ccc2c(SCC(=O)O)c3c(nc2c1)CCCC3,-28.5,-76.6,5.0,45.5*,-5.3,73.6*,30.1*,.,dCAG dye DR=7.14*;dCAG TOPRO ctr=5.47*;rCAG binder-2=2.98*
Cc1ccc(N(CC(=O)Nc2ccc(Br)c(C)c2)S(=O)(=O)c2c(C)[nH]c(=O)[nH]c2=O)cc1,-15.8,-28.4,-0.4,46.7*,-21.3,67.1*,22.6*,.,
NC(COCc1ccccc1)c1csc(NC(=O)Nc2cccc(C(F)(F)F)c2)n1 (centres undefined),10.3,.,3.4,43.1*,8.2,29.9,5.1*,.,
COc1ccc(Cl)cc1C(=O)NNC(=O)COC(=O)c1cccs1,4.7,7.4,3.3,7.5,4.1,.,.,.,
CCc1ccccc1NC(=O)CC(=O)Nc1ccccc1CC,-9.1,5.5,-1.3,-1.4,3.3,.,.,.,
Cc1ccc(CNC(=O)c2ccc3c(=O)[nH]c4c(C(=O)NCC5CCCO5)sc(=S)n4c3c2)cc1 (centres undefined),10.3,9.8,6.0,61.0*,33.0*,91.6*,74.0*,40.8*,
CCn1c2ccccc2c2cc(NC(=O)c3cccc([N+](=O)[O-])c3)ccc21,7.9,-3.4,-2.8,16.5,-2.4,.,.,.,
